Test results reported in ChEMBL document CHEMBL3352173, “Optimization of pyrrolamide topoisomerase II inhibitors toward identification of an antibacterial clinical candidate (AZD5099)” (J Med Chem, 2014).
Values after ≈ are worked out from the molar mass of the structure shown.

What was measured:
[1] = Percentage unbound in mouse plasma; assay type: ADME, cell-free
[2] = Percentage unbound in rat plasma; assay type: ADME, cell-free
[3] = molecular target: DNA gyrase subunit B (Staphylococcus aureus, UniProt P0A0K8); test: Inhibition of ATPase activity of Staphylococcus aureus GyrB
Sequence of DNA gyrase subunit B (P0A0K8 whole entry): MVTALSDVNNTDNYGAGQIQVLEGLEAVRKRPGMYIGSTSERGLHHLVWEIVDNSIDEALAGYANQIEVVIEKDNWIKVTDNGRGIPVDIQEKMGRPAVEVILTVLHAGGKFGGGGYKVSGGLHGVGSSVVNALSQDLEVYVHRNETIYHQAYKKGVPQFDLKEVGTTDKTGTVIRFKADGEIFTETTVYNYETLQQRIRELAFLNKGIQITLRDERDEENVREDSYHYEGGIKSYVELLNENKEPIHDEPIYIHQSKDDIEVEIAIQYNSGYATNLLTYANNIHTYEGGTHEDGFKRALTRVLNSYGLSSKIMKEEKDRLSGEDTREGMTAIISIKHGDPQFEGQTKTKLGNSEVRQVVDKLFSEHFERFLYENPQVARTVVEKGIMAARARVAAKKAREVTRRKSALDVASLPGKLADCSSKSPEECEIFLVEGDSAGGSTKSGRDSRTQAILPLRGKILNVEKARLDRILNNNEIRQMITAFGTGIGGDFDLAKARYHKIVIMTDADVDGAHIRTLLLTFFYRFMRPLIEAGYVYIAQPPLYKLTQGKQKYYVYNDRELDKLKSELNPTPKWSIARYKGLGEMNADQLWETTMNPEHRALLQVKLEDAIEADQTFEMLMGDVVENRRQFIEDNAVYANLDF
Procedure, shortened: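 IC50 was determined against S. aureus GyrB in the routine screening assay. The enzyme concentration limits resolution below 10 nM.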

[4] = tested on: Escherichia coli; test: Antimicrobial activity against Escherichia coli tolC- by broth microdilution/CLSI method; assay type: functional
[5] = Clearance in rat at 10 mg/kg, iv; assay type: ADME, organism-based; parameters: dose 10 mg/kg, route intravenous; settings: in vivo
[6] = tested on: Escherichia coli; test: Antimicrobial activity against wild-type Escherichia coli Eco523 by broth microdilution/CLSI method; assay type: functional
[7] = tested on: Staphylococcus aureus; test: Antimicrobial activity against methicillin-sensitive Staphylococcus aureus by broth microdilution/CLSI method; assay type: functional
[8] = Octanol-phosphate buffer distribution coefficient, log D of the compound at pH 7.4 by shake flask method; assay type: physicochemical
[9] = Clearance in dog at 10 mg/kg, iv; assay type: ADME, organism-based, Canis lupus familiaris; parameters: dose 10 mg/kg, route intravenous; settings: plasma
[10] = Bioavailability in dog at 10 mg/kg, iv; assay type: ADME, organism-based, Canis lupus familiaris; settings: plasma
[11] = tested on: Haemophilus influenzae; test: Antimicrobial activity against Haemophilus influenzae by broth microdilution/CLSI method; assay type: functional
[12] = tested on: Moraxella catarrhalis; test: Antimicrobial activity against Moraxella catarrhalis by broth microdilution/CLSI method; assay type: functional
[13] = tested on: Streptococcus pyogenes; test: Antimicrobial activity against Streptococcus pyogenes by broth microdilution/CLSI method; assay type: functional
[14] = Solubility of the compound; assay type: physicochemical
[15] = Ratio of MIC for methicillin, quinolone-resistant Staphylococcus aureus to fraction unbound in human plasma; assay type: ADME
[16] = Percentage unbound in dog plasma; assay type: ADME, cell-free, Canis lupus familiaris
[17] = Percentage unbound in human plasma; assay type: ADME, cell-free
[18] = tested on: Streptococcus pneumoniae; test: Antibacterial activity against Streptococcus pneumoniae by broth microdilution/CLSI method; assay type: functional
[19] = tested on: Staphylococcus aureus; test: Antimicrobial activity against methicillin, quinolone-resistant Staphylococcus aureus by broth microdilution/CLSI method; assay type: functional
[20] = Dissociation constant, pKa of the compound; assay type: physicochemical
[21] = molecular target: T1, ATP-binding cassette sub-family C member 2 (Rattus norvegicus, UniProt Q63120); test: Inhibition of ATPase activity of rat Mrp2 assessed as inorganic phosphate
T1 sequence (Q63120 whole entry): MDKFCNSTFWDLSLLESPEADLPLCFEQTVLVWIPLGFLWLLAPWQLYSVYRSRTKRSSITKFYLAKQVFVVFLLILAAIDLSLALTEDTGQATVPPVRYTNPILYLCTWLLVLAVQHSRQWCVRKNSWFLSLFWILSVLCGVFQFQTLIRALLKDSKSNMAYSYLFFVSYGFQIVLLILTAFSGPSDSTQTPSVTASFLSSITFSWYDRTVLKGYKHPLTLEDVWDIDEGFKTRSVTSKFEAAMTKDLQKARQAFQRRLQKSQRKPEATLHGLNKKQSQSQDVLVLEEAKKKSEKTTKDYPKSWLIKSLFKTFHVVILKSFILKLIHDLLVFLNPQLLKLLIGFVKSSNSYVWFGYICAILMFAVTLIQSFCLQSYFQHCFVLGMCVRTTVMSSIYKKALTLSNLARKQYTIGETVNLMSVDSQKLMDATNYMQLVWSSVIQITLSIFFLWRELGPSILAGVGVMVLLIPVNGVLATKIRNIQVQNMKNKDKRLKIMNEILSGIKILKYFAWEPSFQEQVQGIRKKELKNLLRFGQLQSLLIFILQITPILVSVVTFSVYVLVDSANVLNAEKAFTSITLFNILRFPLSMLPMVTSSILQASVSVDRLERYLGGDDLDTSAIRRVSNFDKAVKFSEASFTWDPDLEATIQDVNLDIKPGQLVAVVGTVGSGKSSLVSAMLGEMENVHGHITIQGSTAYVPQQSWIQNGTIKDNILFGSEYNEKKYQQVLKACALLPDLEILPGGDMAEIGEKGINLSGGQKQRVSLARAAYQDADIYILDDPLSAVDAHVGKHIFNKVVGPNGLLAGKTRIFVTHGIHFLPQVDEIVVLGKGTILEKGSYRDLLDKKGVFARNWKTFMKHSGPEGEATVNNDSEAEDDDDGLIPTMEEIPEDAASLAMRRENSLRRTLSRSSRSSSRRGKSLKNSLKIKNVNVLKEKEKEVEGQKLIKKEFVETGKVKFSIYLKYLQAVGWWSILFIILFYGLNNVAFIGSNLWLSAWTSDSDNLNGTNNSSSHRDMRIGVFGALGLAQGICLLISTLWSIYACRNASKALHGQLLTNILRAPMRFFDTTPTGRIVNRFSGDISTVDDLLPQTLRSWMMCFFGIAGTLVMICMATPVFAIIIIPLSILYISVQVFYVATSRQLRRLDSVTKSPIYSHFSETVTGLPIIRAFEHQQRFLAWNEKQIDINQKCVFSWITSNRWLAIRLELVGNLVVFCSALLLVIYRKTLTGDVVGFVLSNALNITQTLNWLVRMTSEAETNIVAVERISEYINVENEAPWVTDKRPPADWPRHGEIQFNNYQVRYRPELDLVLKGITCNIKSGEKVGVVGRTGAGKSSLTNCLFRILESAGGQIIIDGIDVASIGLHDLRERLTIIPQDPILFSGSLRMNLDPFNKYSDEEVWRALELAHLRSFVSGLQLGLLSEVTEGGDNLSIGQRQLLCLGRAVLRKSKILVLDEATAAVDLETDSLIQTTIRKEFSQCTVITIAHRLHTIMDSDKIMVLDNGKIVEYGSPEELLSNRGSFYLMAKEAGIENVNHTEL

[22] = Clearance in CD1 mouse at 10 mg/kg, iv; assay type: ADME, organism-based; parameters: dose 10 mg/kg, route intravenous; settings: in vivo
[23] = molecular target: T2, ATP-binding cassette sub-family C member 2 (Homo sapiens, UniProt Q92887); test: Stimulation of ATPase activity of human MRP2 assessed as inorganic phosphate
T2 sequence (Q92887 whole entry): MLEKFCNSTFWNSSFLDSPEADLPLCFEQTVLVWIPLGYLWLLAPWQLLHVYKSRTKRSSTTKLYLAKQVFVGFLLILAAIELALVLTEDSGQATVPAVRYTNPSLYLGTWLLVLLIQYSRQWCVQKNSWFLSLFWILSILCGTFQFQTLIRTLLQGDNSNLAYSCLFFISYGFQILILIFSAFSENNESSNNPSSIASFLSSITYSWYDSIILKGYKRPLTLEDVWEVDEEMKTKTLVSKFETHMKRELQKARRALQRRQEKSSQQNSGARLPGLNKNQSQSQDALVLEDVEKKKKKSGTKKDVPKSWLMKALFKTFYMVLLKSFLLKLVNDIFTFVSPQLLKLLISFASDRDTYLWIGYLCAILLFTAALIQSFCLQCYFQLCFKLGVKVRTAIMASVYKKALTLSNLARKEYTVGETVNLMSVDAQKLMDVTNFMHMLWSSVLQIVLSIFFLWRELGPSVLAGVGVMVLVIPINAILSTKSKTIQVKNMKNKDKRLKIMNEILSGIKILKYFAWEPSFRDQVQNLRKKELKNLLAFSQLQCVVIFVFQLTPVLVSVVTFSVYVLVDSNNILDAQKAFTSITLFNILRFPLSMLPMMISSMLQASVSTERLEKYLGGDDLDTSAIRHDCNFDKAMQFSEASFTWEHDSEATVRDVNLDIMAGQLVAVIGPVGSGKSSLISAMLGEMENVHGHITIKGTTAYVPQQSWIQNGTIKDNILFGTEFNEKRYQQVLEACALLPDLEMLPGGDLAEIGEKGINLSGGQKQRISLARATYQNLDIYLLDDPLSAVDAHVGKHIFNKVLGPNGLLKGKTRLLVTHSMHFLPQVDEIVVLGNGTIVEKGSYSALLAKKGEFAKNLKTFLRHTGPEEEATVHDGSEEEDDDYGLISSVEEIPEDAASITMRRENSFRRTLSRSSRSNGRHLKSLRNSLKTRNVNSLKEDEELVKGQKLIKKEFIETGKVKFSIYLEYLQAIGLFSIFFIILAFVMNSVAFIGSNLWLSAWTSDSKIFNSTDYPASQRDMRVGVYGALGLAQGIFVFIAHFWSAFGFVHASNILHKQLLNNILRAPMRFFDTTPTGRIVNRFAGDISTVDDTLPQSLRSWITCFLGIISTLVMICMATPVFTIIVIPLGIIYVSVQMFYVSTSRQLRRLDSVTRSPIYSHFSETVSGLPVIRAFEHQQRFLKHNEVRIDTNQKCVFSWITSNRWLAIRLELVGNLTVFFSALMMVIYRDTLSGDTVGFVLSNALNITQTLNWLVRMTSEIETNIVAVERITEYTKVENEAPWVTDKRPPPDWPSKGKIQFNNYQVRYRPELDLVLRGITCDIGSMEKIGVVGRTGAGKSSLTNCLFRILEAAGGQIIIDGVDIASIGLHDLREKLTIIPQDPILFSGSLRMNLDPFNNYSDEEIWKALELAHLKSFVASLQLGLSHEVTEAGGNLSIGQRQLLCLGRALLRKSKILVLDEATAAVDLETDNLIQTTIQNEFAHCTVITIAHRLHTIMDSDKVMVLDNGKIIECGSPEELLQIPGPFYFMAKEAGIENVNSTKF

[24] = Bioavailability in Wistar rat at 10 mg/kg, […]; assay type: ADME, organism-based; settings: in vivo
[25] = Clearance in TR-negative Wistar rat at 10 mg/kg, iv; assay type: ADME, organism-based; parameters: dose 10 mg/kg, route intravenous; settings: in vivo
[26] = Clearance in Wistar rat at 10 mg/kg, iv; assay type: ADME, organism-based; parameters: dose 10 mg/kg, route intravenous; settings: in vivo
[27] = molecular target: T2, ATP-binding cassette sub-family C member 2; test: Inhibition of ATPase activity of human MRP2 assessed as inorganic phosphate
[28] = molecular target: T1, ATP-binding cassette sub-family C member 2; test: Stimulation of ATPase activity of rat Mrp2 assessed as inorganic phosphate
[29] = Bioavailability in CD1 mouse at 10 mg/kg, […]; assay type: ADME, organism-based; settings: in vivo
[30] = Escherichia coli, read-out: MIC
[31] = Escherichia coli, Eco523, read-out: MIC
[32] = Staphylococcus aureus, read-out: MIC
[33] = Haemophilus influenzae, read-out: MIC
[34] = Moraxella catarrhalis, read-out: MIC
[35] = Streptococcus pneumoniae, read-out: MIC

SMILES	IC50 [3] [µM]	MIC [4, 30] [µg/mL]	clearance [5] [mL/min/kg]	MIC [6, 31] [µg/mL]	MIC [7, 32] [µg/mL]	logD [8]	MIC [11, 33] [µg/mL]	MIC [12, 34] [µg/mL]	MIC [13] [µg/mL]	solubility [14] [µM]	Ratio [15]	fraction unbound [17]	MIC [18, 35] [µg/mL]	MIC [19, 32] [µg/mL]	further results
CO[C@H]1CN(c2nc(-c3cnccn3)c(C(=O)O)s2)CC[C@H]1NC(=O)c1[nH]c(C)c(Cl)c1Cl	< 0.01	0.5 (≈ 0.978 µM)	2.7	> 8	0.031 (≈ 0.0606 µM)	1.2	0.13 (≈ 0.254 µM)	0.008 (≈ 0.0156 µM)	0.01 (≈ 0.0196 µM)	540 (≈ 276 µg/mL)	0.46	0.039	0.007 (≈ 0.0137 µM)	0.018 (≈ 0.0352 µM)	fraction unbound [1]: 0.074; fraction unbound [2]: 0.0715; clearance [9]: 0.73 mL/min/kg; bioavailability [10]: 18%; fraction unbound [16]: 0.13; pKa [20]: 5.4
CO[C@H]1CN(c2ncc(C(=O)O)s2)CC[C@H]1NC(=O)c1[nH]c(C)c(Cl)c1Cl	< 0.01		52								7	0.071			MIC [4]: 0.18 µg/mL (≈ 0.415 µM); MIC [6]: 64 µg/mL (≈ 148 µM); IC50 [21]: > 200 µM; MIC [7]: 0.32 µg/mL (≈ 0.738 µM); clearance [22]: 99 mL/min/kg; EC50 [23]: 71 µM; clearance [9]: 26 mL/min/kg; bioavailability [24]: 6.7%; clearance [25]: 9.1 mL/min/kg; MIC [11]: 0.18 µg/mL (≈ 0.415 µM); MIC [12]: 0.031 µg/mL (≈ 0.0715 µM); clearance [26]: 34 mL/min/kg; fraction unbound [16]: 0.22; MIC [18]: 0.016 µg/mL (≈ 0.0369 µM); IC50 [27]: > 200 µM; EC50 [28]: 38 µM; MIC [19]: 0.5 µg/mL (≈ 1.15 µM); pKa [20]: 3.6
COCCNC(=O)c1nc(N2CC[C@@H](NC(=O)c3[nH]c(C)c(Cl)c3Cl)[C@@H](OC)C2)sc1C(=O)O	< 0.01	0.62 (≈ 1.16 µM)	9.5	24 (≈ 44.9 µM)	0.078 (≈ 0.146 µM)	1.2	0.15 (≈ 0.281 µM)	0.17 (≈ 0.318 µM)	0.017 (≈ 0.0318 µM)	880 (≈ 470 µg/mL)	3.3	0.027	0.018 (≈ 0.0337 µM)	0.089 (≈ 0.167 µM)	fraction unbound [1]: 0.0585; fraction unbound [2]: 0.038; IC50 [21]: 78 µM; clearance [22]: 57 mL/min/kg; EC50 [23]: > 200 µM; clearance [9]: 3 mL/min/kg; bioavailability [24]: 34%; bioavailability [10]: 100%; clearance [25]: 1.5 mL/min/kg; clearance [26]: 2.1 mL/min/kg; bioavailability [29]: 57%; fraction unbound [16]: 0.082; IC50 [27]: 100 µM; EC50 [28]: > 200 µM; pKa [20]: 4.4
COCC(COC)(COC)NC(=O)c1nc(N2CC[C@@H](NC(=O)c3[nH]c(C)c(Cl)c3Cl)[C@@H](OC)C2)sc1C(=O)O	< 0.01	1.3 (≈ 2.09 µM)	18	29 (≈ 46.6 µM)	0.031 (≈ 0.0498 µM)	1.9	0.15 (≈ 0.241 µM)	0.008 (≈ 0.0129 µM)	0.016 (≈ 0.0257 µM)	720 (≈ 448 µg/mL)	0.66	0.047	0.016 (≈ 0.0257 µM)	0.031 (≈ 0.0498 µM)	
CO[C@H]1CN(c2nc(C(=O)NCC3(C)OCCO3)c(C(=O)O)s2)CC[C@H]1NC(=O)c1[nH]c(C)c(Cl)c1Cl	< 0.01	0.5 (≈ 0.867 µM)	34	11 (≈ 19.1 µM)	0.063 (≈ 0.109 µM)	1	0.11 (≈ 0.191 µM)	0.016 (≈ 0.0278 µM)	0.016 (≈ 0.0278 µM)	620 (≈ 357 µg/mL)	2.6	0.032	0.016 (≈ 0.0278 µM)	0.084 (≈ 0.146 µM)	
CO[C@H]1CN(c2nc(-c3cncc(OCCN(C)C)n3)c(C(=O)O)s2)CC[C@H]1NC(=O)c1[nH]c(C)c(Cl)c1Cl	< 0.01	0.23 (≈ 0.384 µM)	9.6	60 (≈ 100 µM)	0.13 (≈ 0.217 µM)	0.8	0.23 (≈ 0.384 µM)		0.031 (≈ 0.0518 µM)	770 (≈ 461 µg/mL)	5.1	0.037	0.011 (≈ 0.0184 µM)	0.19 (≈ 0.317 µM)	
CO[C@H]1CN(c2nc(C(=O)NCC3OCCO3)c(C(=O)O)s2)CC[C@H]1NC(=O)c1[nH]c(C)c(Cl)c1Cl	< 0.01	0.79 (≈ 1.4 µM)	33	> 8	0.063 (≈ 0.112 µM)	0.76	0.1 (≈ 0.178 µM)	0.013 (≈ 0.0231 µM)	0.02 (≈ 0.0356 µM)	940 (≈ 529 µg/mL)	3.6	0.028	0.04 (≈ 0.0711 µM)	0.1 (≈ 0.178 µM)	
CO[C@H]1CN(c2nc(-c3nc(C)no3)c(C(=O)O)s2)CC[C@H]1NC(=O)c1[nH]c(C)c(Cl)c1Cl	< 0.01	0.5 (≈ 0.97 µM)	110	32 (≈ 62.1 µM)	0.13 (≈ 0.252 µM)	0.07	0.13 (≈ 0.252 µM)	< 0.06	< 0.06	630 (≈ 325 µg/mL)	8.7	0.015	< 0.06	0.13 (≈ 0.252 µM)	
Cc1[nH]c(C(=O)NC2CCN(c3ncc(C(=O)O)s3)CC2)c(Cl)c1Cl	0.062	0.22 (≈ 0.546 µM)		> 64	11 (≈ 27.3 µM)		0.5 (≈ 1.24 µM)	2.2 (≈ 5.46 µM)	0.79 (≈ 1.96 µM)				0.81 (≈ 2.01 µM)	13 (≈ 32.2 µM)	fraction unbound [1]: 0.089; fraction unbound [2]: 0.086; IC50 [21]: > 200 µM; clearance [22]: 15.5 mL/min/kg; EC50 [23]: 145 µM; clearance [9]: 3 mL/min/kg; bioavailability [24]: 6.7%; clearance [25]: 20 mL/min/kg; clearance [26]: 78 mL/min/kg; fraction unbound [16]: 0.12; IC50 [27]: > 200 µM; EC50 [28]: 27 µM; pKa [20]: 3.4
CO[C@H]1CN(c2nc(C)c(C(=O)O)s2)CC[C@H]1NC(=O)c1[nH]c(C)c(Cl)c1Cl	< 0.01	0.25 (≈ 0.559 µM)	26	> 8	0.031 (≈ 0.0693 µM)	1.2	0.072 (≈ 0.161 µM)	0.008 (≈ 0.0179 µM)	< 0.008	450 (≈ 201 µg/mL)	2.9	0.018	0.013 (≈ 0.0291 µM)	0.053 (≈ 0.118 µM)	
CO[C@H]1CN(c2nc(CN3CCOCC3)c(C(=O)O)s2)CC[C@H]1NC(=O)c1[nH]c(C)c(Cl)c1Cl (racemic)	< 0.01	> 8	0.25	0.13 (≈ 0.244 µM)	2 (≈ 3.76 µM)	1.4	4 (≈ 7.51 µM)	1 (≈ 1.88 µM)	0.25 (≈ 0.47 µM)	> 1000	35	0.057	0.25 (≈ 0.47 µM)	2 (≈ 3.76 µM)	
CO[C@H]1CN(c2nc(C(C)=O)c(C(=O)O)s2)CC[C@H]1NC(=O)c1[nH]c(C)c(Cl)c1Cl	< 0.01	0.26 (≈ 0.547 µM)	9.3	30 (≈ 63.1 µM)	0.063 (≈ 0.133 µM)	0.36	0.15 (≈ 0.316 µM)	0.02 (≈ 0.0421 µM)	0.02 (≈ 0.0421 µM)	890 (≈ 423 µg/mL)	3.7	0.019	0.02 (≈ 0.0421 µM)	0.063 (≈ 0.133 µM)	
CO[C@H]1CN(c2nc(-c3ccncn3)c(C(=O)O)s2)CC[C@H]1NC(=O)c1[nH]c(C)c(Cl)c1Cl	< 0.01	0.5 (≈ 0.978 µM)	3.8	16 (≈ 31.3 µM)	< 0.06	1.7	0.12 (≈ 0.235 µM)	< 0.06	< 0.06	350 (≈ 179 µg/mL)	0.74	0.042	< 0.06	0.031 (≈ 0.0606 µM)	
CNC(=O)c1nc(N2CC[C@@H](NC(=O)c3[nH]c(C)c(Cl)c3Cl)[C@@H](OC)C2)sc1C(=O)O	< 0.01	0.3 (≈ 0.612 µM)	14	18 (≈ 36.7 µM)	0.063 (≈ 0.128 µM)	1.3	0.14 (≈ 0.285 µM)	0.011 (≈ 0.0224 µM)	0.013 (≈ 0.0265 µM)	56 (≈ 27.5 µg/mL)	3.15	0.02	0.016 (≈ 0.0326 µM)	0.063 (≈ 0.128 µM)	
CO[C@H]1CN(c2nc(C(=O)O)cs2)CC[C@H]1NC(=O)c1[nH]c(C)c(Cl)c1Cl	< 0.01	0.1 (≈ 0.231 µM)	49	> 8	0.2 (≈ 0.462 µM)	0.25	0.1 (≈ 0.231 µM)	0.05 (≈ 0.115 µM)	0.035 (≈ 0.0808 µM)	930 (≈ 403 µg/mL)	15	0.022	0.2 (≈ 0.462 µM)	0.32 (≈ 0.738 µM)	
